ChEMBL document CHEMBL1268966, “Tetrasubstituted naphthalene diimide ligands with selectivity for telomeric G-quadruplexes and cancer cells” (Bioorg Med Chem Lett, 2010)
pIC50: −log10 of the molar value. The source made the active and inactive calls. The calls are words filed in the database; no cut-off is given here.

Experiments:
A549 = experiment: Cytotoxicity against human A549 cells after 96 hrs by SRB assay; details: A549, 96 h
Nucleic Acid [1] = experiment: Stabilization of human c-kit1 G4 DNA sequence assessed as melting temperature by FRET assay; type: nucleic-acid assay
MIA PaCa-2 = experiment: Cytotoxicity against human MIAPaCa2 cells after 96 hrs by SRB assay; details: MIA PaCa-2, 96 h
PANC-1 = experiment: Cytotoxicity against human PANC1 cells after 96 hrs by SRB assay; details: PANC-1, 96 h
Nucleic Acid [2] = experiment: Stabilization of human G4-telomeric quadruplex 23-mer DNA assessed as topology at 1:1 to 1:15 DNA to compound ratio at pH 7.4 after 6 hrs by circular dichroism spectroscopy in presence of 100 mM Na+ ions; type: nucleic-acid assay
Procedure, shortened: (§1)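 Circular dichroism spectra of the human telomeric 23-mer DNA at pH 7.4 with various DNA:ligand ratios.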

Nucleic Acid [3] = experiment: Stabilization of human F21T G4-telomeric quadruplex assessed in presence of 300 fold excess duplex DNA by FRET assay; type: nucleic-acid assay
Procedure, shortened: (§2)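 FRET melting temperature assay reporting the shift in quadruplex melting temperature. Competition runs added excess duplex DNA at different ratios, expressed as G-quartet concentration versus duplex nucleotide phosphate concentration.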

Nucleic Acid [4] = experiment: Stabilization of human F21T G4-telomeric quadruplex assessed as melting temperature by FRET assay; type: nucleic-acid assay
Procedure, shortened: as §2

[5] = Cytotoxicity against human WI138 cells after 96 hrs by SRB assay
Nucleic Acid [6] = experiment: Stabilization of human G4-telomeric quadruplex 23-mer DNA assessed as topology at 1:1 to 1:15 DNA to compound ratio at pH 7.4 after 6 hrs by circular dichroism spectroscopy in presence of 100 mM K+ ions; type: nucleic-acid assay
Procedure, shortened: as §1

HPAC = experiment: Cytotoxicity against human HPAC cells after 96 hrs by SRB assay
Nucleic Acid [7] = experiment: Stabilization of Wt26 G-telomeric quadruplex DNA assessed as inhibition of human POT1 binding to DNA by EMSA assay; type: nucleic-acid assay
Procedure, shortened: (§3)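 In vitro EMSA measuring displacement of hPOT1 or Topo IIIα binding to the telomeric sequence WT26. For Topo IIIα, a duplex DNA substrate was tested in parallel.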

Nucleic Acid [8] = experiment: Stabilization of duplex DNA assessed as inhibition of human TOPO 3-alpha binding to duplex DNA by EMSA assay; type: nucleic-acid assay
Procedure, shortened: as §3

Nucleic Acid [9] = experiment: Stabilization of Wt26 G-telomeric quadruplex DNA assessed as inhibition of human TOPO 3-alpha binding to DNA by EMSA assay; type: nucleic-acid assay
Procedure, shortened: as §3

MCF7 [10] = experiment: Cytotoxicity against human MCF7 cells after 96 hrs by SRB assay; details: MCF7, 96 h
Nucleic Acid [11] = experiment: Stabilization of human duplex DNA T-loop assessed as melting temperature by FRET assay; type: nucleic-acid assay
Nucleic Acid [12] = experiment: Stabilization of human F21T G4-telomeric quadruplex by FRET assay in presence of duplex to quadruplex DNA ratio of 10:1; type: nucleic-acid assay
Procedure, shortened: as §2

BXPC-3 = experiment: Cytotoxicity against human BxPC3 cells after 96 hrs by SRB assay; details: BXPC-3, 96 h
Nucleic Acid [13] = experiment: Stabilization of human c-kit2 G4 DNA sequence assessed as melting temperature by FRET assay; type: nucleic-acid assay
MCF7 [14] = experiment: Inhibition of human telomerase activity in human MCF7 cells at 50 nM after 1 week by modified TRAP assay; type: cell-based
Procedure, shortened: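 MCF7 cells were exposed to 50 nM ligand for 1 week, then a further week. Telomerase activity was measured by a modified TRAP–LIG assay with denaturing gel separation. Each PCR product ladder's total intensity was scanned and integrated, then normalized to a positive control with untreated telomerase protein only.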

deltaTm (Nucleic Acid [1]) [K] | Activity (Nucleic Acid [2]) | Activity (Nucleic Acid [3]) [%] | deltaTm (Nucleic Acid [4]) [K] | Activity (Nucleic Acid [6]) | inhibition (Nucleic Acid [7]) | inhibition (Nucleic Acid [8]) | inhibition (Nucleic Acid [9]) | deltaTm (Nucleic Acid [11]) [K] | Activity (Nucleic Acid [12]) | deltaTm (Nucleic Acid [13]) [K] | Structure (SMILES) | pIC50 (A549) | pIC50 (MIA PaCa-2) | pIC50 (PANC-1) | pIC50 [5] | pIC50 (HPAC) | pIC50 (MCF7 [10]) | pIC50 (BXPC-3) | inhibition (MCF7 [14]) [%]
1.5 | Active | 50 | 23.8 | Active | Active | inactive | Active | 0.2 | Active | 7.7 | CN1CCN(CCCCCNc2cc3c4c(c(NCCCCCN5CCN(C)CC5)cc5c4c2C(=O)N(CCCCCN2CCN(C)CC2)C5=O)C(=O)N(CCCCCN2CCN(C)CC2)C3=O)CC1 | 6.59 | 6.92 | 6.71 | 5.07 | 6.69 | 6.71 | 6.12 | –
4.9 | Active | 50 | 24.7 | Active | – | – | – | 0.1 | Active | 16.7 | CN1CCN(CCCCNc2cc3c4c(c(NCCCCN5CCN(C)CC5)cc5c4c2C(=O)N(CCCCN2CCN(C)CC2)C5=O)C(=O)N(CCCCN2CCN(C)CC2)C3=O)CC1 | 7.16 | 7.14 | 6.97 | 5.26 | 6.93 | 7.00 | 5.99 | –
1.8 | Active | 50 | 28.3 | Active | Active | inactive | Active | 1.3 | Active | 15.2 | CN1CCN(CCCNc2cc3c4c(c(NCCCN5CCN(C)CC5)cc5c4c2C(=O)N(CCCN2CCN(C)CC2)C5=O)C(=O)N(CCCN2CCN(C)CC2)C3=O)CC1 | 6.97 | 6.95 | 6.83 | 5.04 | 6.73 | 6.78 | 5.82 | 50
